Data on 25 molecules can be found in ChEMBL document CHEMBL1139027, “Design and synthesis of potent and subtype-selective PPARalpha agonists” (Bioorg Med Chem Lett, 2006).

Test [1] deals with T1, Peroxisome proliferator-activated receptor alpha (Homo sapiens, UniProt Q07869).
T1 sequence (Q07869 whole entry): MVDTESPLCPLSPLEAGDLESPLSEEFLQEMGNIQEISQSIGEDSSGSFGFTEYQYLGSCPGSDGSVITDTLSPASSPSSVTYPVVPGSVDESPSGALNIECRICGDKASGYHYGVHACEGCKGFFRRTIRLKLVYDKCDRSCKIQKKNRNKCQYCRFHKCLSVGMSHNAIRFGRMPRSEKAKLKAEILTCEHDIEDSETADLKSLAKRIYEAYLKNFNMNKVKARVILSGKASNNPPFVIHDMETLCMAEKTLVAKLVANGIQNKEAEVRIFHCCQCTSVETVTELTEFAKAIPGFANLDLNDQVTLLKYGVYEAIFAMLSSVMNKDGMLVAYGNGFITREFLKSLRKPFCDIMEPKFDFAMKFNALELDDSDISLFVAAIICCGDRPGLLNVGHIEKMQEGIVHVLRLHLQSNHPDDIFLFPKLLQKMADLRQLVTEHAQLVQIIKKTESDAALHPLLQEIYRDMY
In words: Binding affinity to human PPAR alpha.

For test [2], the target named is T2, Peroxisome proliferator-activated receptor delta (Homo sapiens, UniProt Q03181).
T2 sequence (Q03181 whole entry): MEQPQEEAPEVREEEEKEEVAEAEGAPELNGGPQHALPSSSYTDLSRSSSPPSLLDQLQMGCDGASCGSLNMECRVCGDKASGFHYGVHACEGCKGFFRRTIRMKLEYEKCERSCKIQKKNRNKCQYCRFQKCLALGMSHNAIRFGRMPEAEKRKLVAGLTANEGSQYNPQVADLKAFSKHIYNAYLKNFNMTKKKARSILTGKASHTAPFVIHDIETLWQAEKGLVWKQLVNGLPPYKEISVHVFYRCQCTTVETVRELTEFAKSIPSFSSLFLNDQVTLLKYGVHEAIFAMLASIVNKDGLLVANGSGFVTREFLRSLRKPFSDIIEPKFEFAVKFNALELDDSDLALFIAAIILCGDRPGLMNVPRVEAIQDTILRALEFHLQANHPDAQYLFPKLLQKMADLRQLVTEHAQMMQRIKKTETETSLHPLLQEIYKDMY
In words: Binding affinity to human PPAR delta.

The target of test [3] is T3, Peroxisome proliferator-activated receptor gamma (Homo sapiens, UniProt P37231).
T3 sequence (P37231 whole entry): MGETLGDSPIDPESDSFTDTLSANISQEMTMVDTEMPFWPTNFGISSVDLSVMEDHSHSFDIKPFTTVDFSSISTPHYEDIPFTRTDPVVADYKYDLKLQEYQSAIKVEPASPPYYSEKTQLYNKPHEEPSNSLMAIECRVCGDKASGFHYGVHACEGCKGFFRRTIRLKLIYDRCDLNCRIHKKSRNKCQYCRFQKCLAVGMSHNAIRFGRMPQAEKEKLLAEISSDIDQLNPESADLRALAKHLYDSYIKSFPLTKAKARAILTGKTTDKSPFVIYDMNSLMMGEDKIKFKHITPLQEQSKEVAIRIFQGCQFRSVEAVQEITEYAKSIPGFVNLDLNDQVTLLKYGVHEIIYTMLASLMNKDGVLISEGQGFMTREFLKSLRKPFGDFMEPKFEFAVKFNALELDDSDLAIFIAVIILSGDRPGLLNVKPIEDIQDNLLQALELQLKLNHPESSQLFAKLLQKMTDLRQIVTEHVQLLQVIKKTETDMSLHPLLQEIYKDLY

Test [4] addresses T3, Peroxisome proliferator-activated receptor gamma. Type of test: functional, cell-based, COS-1.
Test [5] has as its target T1, Peroxisome proliferator-activated receptor alpha. Nature of the test: Transactivation by human PPAR alpha in COS1 cells. Type of test: functional, cell-based, COS-1.
Test [6] has as its target T2, Peroxisome proliferator-activated receptor delta. In words: Transactivation by human PPAR delta in COS1 cells. Type of test: functional, cell-based, COS-1.
The target in another test is Cytochrome P450 2C9 (Homo sapiens, UniProt P11712).
Test [7] has as its system Canis familiaris. Nature of the test: Decrease in cholesterol level in Beagle dog at 50 mg/kg, po. Type of test: functional, Canis lupus familiaris. Details: scale not given: the % may be the effect or the level left; call rule not given here. Put shortly: (§1)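 Male beagle dogs (12–18 kg, n = 5) fed cholesterol-free chow ad libitum with free access to water. Compounds were suspended in 0.5% methylcellulose and gavaged daily for 14 days. Serum cholesterol is reported as a mean value, with final-day data compared against vehicle control.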

The test system of test [8] is Syrian golden hamster. Nature of the test: Decrease in cholesterol level in Golden Syrian hamster at 100 mg/kg, po. Type of test: functional, Mesocricetus auratus. Further details: scale not given: the % may be the effect or the level left. Put shortly:
(§2)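 Male Golden Syrian hamsters (120–150 g, n = 10) on normal rodent chow with free access to water. Sodium salts were given by oral gavage once daily for 9 days in 0.5% methylcellulose vehicle. Serum cholesterol and triglycerides were measured and reported as % change.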

The subject of test [9] is Syrian golden hamster. Nature of the test: Decrease in triglyceride level in Golden Syrian hamster at 100 mg/kg, po. Type of test: functional, Mesocricetus auratus. Details: scale not given: the % may be the effect or the level left. Summed up:
as §2

The subject of test [10] is Canis familiaris. Nature of the test: Decrease in cholesterol level in Beagle dog at 4 mg/kg, po. Type of test: functional, Canis lupus familiaris. Further details: scale not given: the % may be the effect or the level left. Put shortly: as §1

Broadly, the IC50 is the midpoint of a concentration-inhibition curve. The EC50 is the concentration giving half of the maximal effect.

Sequence of Cytochrome P450 2C9 (P11712 whole entry): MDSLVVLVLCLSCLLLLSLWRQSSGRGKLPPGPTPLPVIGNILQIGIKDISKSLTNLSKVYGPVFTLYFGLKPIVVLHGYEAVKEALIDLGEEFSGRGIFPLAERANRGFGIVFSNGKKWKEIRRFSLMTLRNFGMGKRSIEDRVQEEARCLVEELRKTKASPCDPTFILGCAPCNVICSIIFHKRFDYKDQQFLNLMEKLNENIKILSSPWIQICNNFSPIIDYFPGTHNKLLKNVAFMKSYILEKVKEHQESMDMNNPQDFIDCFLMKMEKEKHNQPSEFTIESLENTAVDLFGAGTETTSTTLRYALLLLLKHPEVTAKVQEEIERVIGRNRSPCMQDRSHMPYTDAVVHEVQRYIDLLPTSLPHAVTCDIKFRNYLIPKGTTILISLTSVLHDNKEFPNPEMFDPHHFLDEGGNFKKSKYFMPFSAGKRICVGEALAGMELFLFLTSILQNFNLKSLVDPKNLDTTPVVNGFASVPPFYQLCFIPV

Turning to `O=C(O)C(Cc1ccc(OCCCOc2ccc(Oc3ccc(F)cc3)cc2Cl)cc1)c1ccccc1` (centres undefined), the values for the IC50 in test [1], in test [2] (read-out: IC50) and in test [3] were 262 nM, 1340 nM and “Not Active”, respectively.

Take `CCC(CC)(Oc1ccc(OCCCOc2ccc(Oc3ccc(F)cc3)cc2Cl)cc1)C(=O)O`: the IC50 was 22 nM in test [1], “Not Active” in [2] and “Not Active” in test [3]. The EC50 entry was “Not Active” in test [4] (cos-1) and 2.7 nM in test [5] (read-out: EC50).

On to `CC[C@](C)(Oc1ccc(OCCCOc2ccc(Oc3ccc(F)cc3)cc2Cl)cc1)C(=O)O`, for which the IC50 in test [1] is 6 nM; in [2] (read-out: IC50) it was 1090 nM; in test [3], “Not Active”. Moreover, the EC50 result in test [4] (cos-1) was “Not Active”; in test [5] (read-out: EC50), 3 nM.

In the case of `CC[C@@](C)(Oc1ccc(OCCCOc2ccc(Oc3ccc(F)cc3)cc2Cl)cc1)C(=O)O`, the IC50 in [1] was 101 nM; in [2] (read-out: IC50), 2410 nM; in [3] it was “Not Active”. Moreover, the EC50 in [4] (read-out: EC50) was more than 3000 nM; in [5] (read-out: EC50), 20 nM.

As to `CCC(C)(Oc1ccc(OCCCOc2ccc(Oc3ccc(F)cc3)cc2Cl)cc1)C(=O)O` (centres undefined), the figures for the IC50 in [1], in test [2] and in [3] (read-out: IC50) were 5 nM, “Not Active” and 1240 nM, respectively. Moreover, the EC50 result in test [4] (cos-1) is “Not Active”; in [5] (read-out: EC50) it was 2.5 nM.

`CC(C)(Oc1ccc(OCCOc2ccc(Oc3ccc(F)cc3)cc2Cl)cc1)C(=O)O`: the EC50 was 87 nM in [1] (read-out: EC50); “Not Active” in test [2]; “Not Active” in test [3]; “Not Active” in test [4] (cos-1); “Not Active” in [6] (cos-1); 62 nM in test [5] (read-out: EC50).

Consider `O=C(O)CCc1ccc(OCCCOc2ccc(Oc3ccc(F)cc3)cc2Cl)cc1`, for which the IC50 in [1] was 675 nM; in test [2] (read-out: IC50) it was more than 50 nM.

On to `CCC1(CC)C=C(C(F)(F)F)c2cc(Cl)c(OCCCOc3ccc(O[C@](C)(CC)C(=O)O)cc3)cc2O1`, for which the IC50 in test [1] was 125 nM; in test [2], “Not Active”; in test [3], “Not Active”.

Take `CC[C@@](C)(Oc1ccc(OCCCOc2ccc3c(C(F)(F)F)cc(=O)oc3c2Cl)cc1)C(=O)O`: the IC50 in test [1] was 157 nM; in test [2] (read-out: IC50), 3270 nM; in [3] it was “Not Active”.

For `CC[C@@](C)(Cc1ccc(OCCCOc2ccccc2Cl)cc1)C(=O)O`, the IC50 in [1] was found to be 42 nM; in test [2] (read-out: IC50), 4630 nM. Further, the EC50 in test [5] (read-out: EC50) was 54.1 nM.

As to `CCCc1cc(Oc2ccc(F)cc2)ccc1OCCCOc1ccc(OC(C)(C)C(=O)O)cc1`, the EC50 in test [1] (read-out: EC50) worked out at 110 nM; in test [2] (read-out: EC50), 106 nM; in [6] (read-out: EC50), 55 nM; in test [5] (read-out: EC50), 51 nM.

Take `CC[C@@](C)(Cc1ccc(OCCCOc2ccc3c(C(F)(F)F)cc(=O)oc3c2C)cc1)C(=O)O`: the IC50 was 49 nM in test [1], 134 nM in test [2] (read-out: IC50) and “Not Active” in [3]. In [5] (read-out: EC50), the EC50 worked out at 10 nM.

For `CCC(Cc1ccc(OCCCOc2ccc(Oc3ccc(F)cc3)cc2Cl)cc1)C(=O)O` (centres undefined), the IC50 in test [1] is 156 nM; in [2] (read-out: IC50) it was 1170 nM; in [3], “Not Active”.

For `CC(Cc1ccc(OCCCOc2ccc(Oc3ccc(F)cc3)cc2Cl)cc1)C(=O)O` (centres undefined), the IC50 is 208 nM in test [1], 4070 nM in test [2] (read-out: IC50) and “Not Active” in [3].

On to `CC[C@@](C)(Cc1ccc(OCCCOc2ccc(CC(F)(F)F)cc2Cl)cc1)C(=O)O`, for which the IC50 in test [1] is less than 1 nM; in test [2] (read-out: IC50), more than 70000 nM; in test [3] (read-out: IC50), more than 6000 nM; at Cytochrome P450 2C9, less than 50 nM. In addition, the EC50 entry in test [4] (cos-1) was “Not Active”; in test [5] (read-out: EC50), less than 1 nM.

Regarding `CC[C@@](C)(Cc1ccc(OCCCOc2ccc3c(C)cc(O)nc3c2)cc1)C(=O)O`, the IC50 in test [1] is 6090 nM; in [2] it was “Not Active”; in [3], “Not Active”.

On to `CC(C)(Oc1ccc(OCCCOc2ccc(Oc3ccc(F)cc3)cc2Cl)cc1)C(=O)O`, for which the IC50 in test [1] turned out to be 30 nM; in test [2] (read-out: IC50) it was 2390 nM. The figures for the EC50 in test [6] (read-out: EC50) and in test [5] (read-out: EC50) were more than 3000 nM and 20 nM, respectively.

Turning to `CCCc1cc(Oc2ccc(F)cc2)ccc1OCCCOc1ccc(C2SC(=O)NC2=O)cc1` (centres undefined), the EC50 entry in test [1], in test [2], in test [6] (cos-1) and in [5] (cos-1) was “Not Active” in each case.

As for `CC(C)(Oc1ccc(OCCCCOc2ccc(Oc3ccc(F)cc3)cc2Cl)cc1)C(=O)O`, the EC50 came out at 66 nM in test [1] (read-out: EC50), 545 nM in test [2] (read-out: EC50), 284 nM in test [6] (read-out: EC50) and 35 nM in test [5] (read-out: EC50).

For the molecule `CC(C)(Oc1cccc(OCCCOc2ccc(Oc3ccc(F)cc3)cc2Cl)c1)C(=O)O`, the EC50 in test [1] (read-out: EC50) is 36 nM; in [3], “Not Active”; in test [5] (read-out: EC50) it was 21 nM.

`CCCC(Cc1ccc(OCCCOc2ccc(Oc3ccc(F)cc3)cc2Cl)cc1)C(=O)O` (centres undefined): the IC50 is 130 nM in test [1], 1130 nM in test [2] (read-out: IC50) and “Not Active” in test [3]. In addition, in [5] (read-out: EC50), the EC50 turned out to be 454 nM.

Turning to `O=C(O)C(Cc1ccc(OCCCOc2ccc(Oc3ccc(F)cc3)cc2Cl)cc1)C1CCC1` (centres undefined), the results for the IC50 in test [1], in test [2] (read-out: IC50) and in [3] were 116 nM, 1350 nM and “Not Active”, respectively. Also, the EC50 result in test [4] (cos-1) is “Not Active”; in test [5] (read-out: EC50) it was 15 nM.

`CC(C)(Oc1ccccc1OCCCOc1ccc(Oc2ccc(F)cc2)cc1Cl)C(=O)O`: the EC50 entry in test [1], in test [2] and in test [3] was “Not Active” each time.

Take `CC(C)OC(=O)C(C)(C)Oc1ccc(C(=O)c2ccc(Cl)cc2)cc1` [FENOFIBRATE]: the figures for the Activity in the test with Canis familiaris [7], in the test on Syrian golden hamster [8] and in the test with Syrian golden hamster [9] were -18%, -31% and -30%, respectively.

With `CCC(C)(C)C(=O)O[C@H]1C[C@@H](C)C=C2C=C[C@H](C)[C@H](CC[C@@H]3C[C@@H](O)CC(=O)O3)[C@H]21` [SIMVASTATIN], the Activity in the test on Canis familiaris [10] was -19%.
